Measurements taken from ChEMBL document CHEMBL3758153, “Identification of novel cyclic lipopeptides from a positional scanning combinatorial library with enhanced antibacterial and antibiofilm activities” (Eur J Med Chem, 2016).
Calls of active or inactive are those of the source. No cut-off for these calls is given here.

Tests used:
[1] = test system: Enterococcus faecium; assay: Antibacterial activity against vancomycin-resistant Enterococcus faecium USF-1449 at 100 ug/mL; type: functional, organism-based
In short: (§1)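 CLSI microbroth dilution in undiluted Müller–Hinton broth; peptides dissolved in DMSO and diluted in medium to 1% DMSO (v/v) final. Each agent tested at a fixed concentration against the ESKAPE clinical isolate. Controls: medium alone, inoculum without drug, and inoculum with methicillin, vancomycin, nisin, colistin or bacitracin. Run in triplicate.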

[2] = test system: Acinetobacter baumannii; assay: Antibacterial activity against Acinetobacter baumannii USF-1403 at 100 ug/mL; type: functional, organism-based
In short: (§2)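 Broth microdilution per CLSI in undiluted Müller–Hinton broth. Compounds were dissolved in DMSO and diluted to a final 1% DMSO (v/v). Plates included medium-only and no-drug growth controls, plus methicillin, vancomycin, nisin, colistin and bacitracin. Triplicate runs.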

[3] = test system: Enterococcus faecium; assay: Antibacterial activity against vancomycin-resistant Enterococcus faecium USF-1449 at 50 ug/mL; type: functional, organism-based; in short: as §1
[4] = test system: Acinetobacter baumannii; assay: Antibacterial activity against Acinetobacter baumannii USF-1403 at 50 ug/mL; type: functional, organism-based; in short: as §2
[5] = test system: Acinetobacter baumannii; assay: Antibacterial activity against Acinetobacter baumannii USF-1403 at 35 ug/mL; type: functional, organism-based; in short: as §2
[6] = test system: Acinetobacter baumannii; assay: Antibacterial activity against Acinetobacter baumannii USF-1403 at 25 ug/mL; type: functional, organism-based; in short: as §2
[7] = test system: Staphylococcus aureus; assay: Antibacterial activity against methicillin-resistant Staphylococcus aureus CBD-635 at 100 ug/mL; type: functional, organism-based; in short: as §1
[8] = test system: Staphylococcus aureus; assay: Antibacterial activity against methicillin-resistant Staphylococcus aureus CBD-635 at 50 ug/mL; type: functional, organism-based; in short: as §1
[9] = test system: Staphylococcus aureus; assay: Antibacterial activity against methicillin-resistant Staphylococcus aureus CBD-635 at 35 ug/mL; type: functional, organism-based; in short: as §1
[10] = test system: Staphylococcus aureus; assay: Antibacterial activity against methicillin-resistant Staphylococcus aureus CBD-635 at 25 ug/mL; type: functional, organism-based; in short: as §1
[11] = test system: Staphylococcus aureus; assay: Antibacterial activity against methicillin-resistant Staphylococcus aureus SAP0017 clinical isolate assessed as inhibition of biofilm formation at 4.8 uM after 3 days by Styo-9/propidium iodide staining based confocal laser scanning microscopy; type: functional, organism-based
[12] = test system: Pseudomonas aeruginosa; assay: Antibacterial activity against Pseudomonas aeruginosa PA14 assessed as inhibition of biofilm formation at 4.8 uM after 3 days by Styo-9/propidium iodide staining based confocal laser scanning microscopy; type: functional, organism-based
[13] = test system: Staphylococcus aureus; assay: Antibacterial activity against methicillin-resistant Staphylococcus aureus SAP0017 clinical isolate assessed as eradication of mature biofilm formation at 4.8 uM after 24 hrs by Styo-9/propidium iodide staining based confocal laser scanning microscopy; type: functional, organism-based
[14] = test system: Pseudomonas aeruginosa; assay: Antibacterial activity against Pseudomonas aeruginosa PA14 assessed as eradication of mature biofilm formation at 4.8 uM after 24 hrs by Styo-9/propidium iodide staining based confocal laser scanning microscopy; type: functional, organism-based
[15] = Hemolytic activity in human erythrocytes at 320 uM after 1 hr; type: ADME, cell-based; conditions: erythrocyte
[16] = test system: Klebsiella pneumoniae; assay: Antibacterial activity against carbapenem-resistant Klebsiella pneumoniae USF-1433 at 100 ug/mL; type: functional, organism-based; in short: as §1
[17] = test system: Pseudomonas aeruginosa; assay: Antibacterial activity against Pseudomonas aeruginosa USF-1423 at 100 ug/mL; type: functional, organism-based; in short: as §2
[18] = test system: Enterobacter cloacae; assay: Antibacterial activity against carbapenem-resistant Enterobacter cloacae USF-1454 at 100 ug/mL; type: functional, organism-based; in short: as §1
[19] = test system: Pseudomonas aeruginosa; assay: Antibacterial activity against Pseudomonas aeruginosa USF-1423 at 50 ug/mL; type: functional, organism-based; in short: as §2
[20] = test system: Enterobacter cloacae; assay: Antibacterial activity against carbapenem-resistant Enterobacter cloacae USF-1454 at 50 ug/mL; type: functional, organism-based; in short: as §1
[21] = test system: Enterococcus faecium; assay: Antibacterial activity against vancomycin-resistant Enterococcus faecium USF-1449 at 25 ug/mL; type: functional, organism-based; in short: as §1
[22] = test system: Pseudomonas aeruginosa; assay: Antibacterial activity against Pseudomonas aeruginosa USF-1423 at 25 ug/mL; type: functional, organism-based; in short: as §2
[23] = test system: Enterobacter cloacae; assay: Antibacterial activity against carbapenem-resistant Enterobacter cloacae USF-1454 at 25 ug/mL; type: functional, organism-based; in short: as §1
[24] = test system: Enterococcus faecium; assay: Antibacterial activity against vancomycin-resistant Enterococcus faecium USF-1449 at 10 ug/mL; type: functional, organism-based; in short: as §1
[25] = test system: Acinetobacter baumannii; assay: Antibacterial activity against Acinetobacter baumannii USF-1403 at 10 ug/mL; type: functional, organism-based; in short: as §2
[26] = test system: Pseudomonas aeruginosa; assay: Antibacterial activity against Pseudomonas aeruginosa USF-1423 at 10 ug/mL; type: functional, organism-based; in short: as §2
[27] = test system: Acinetobacter baumannii; assay: Antibacterial activity against Acinetobacter baumannii USF-1403 at 5 ug/mL; type: functional, organism-based; in short: as §2
[28] = test system: Pseudomonas aeruginosa; assay: Antibacterial activity against Pseudomonas aeruginosa USF-1423 at 5 ug/mL; type: functional, organism-based; in short: as §2

Row | Molecule | Activity [1] | Activity [2] | Activity [3] | Activity [4] | Activity [6] | Activity [7] | Activity [8] | Activity [9] | also measured
1 | CC[C@@H](C)[C@H]1NC(=O)[C@H](CC(C)C)NC(=O)[C@@H](CCCCN)NC(=O)C(NC(=O)CCCCCCCCCCCNC(=N)N)CNC(=O)[C@@H](CCCCN)NC(=O)[C@@H](CC(N)=O)NC1=O (some centres undefined) | Active | Active | Active | Active | Active |  |  |  | Activity [5]: Active
2 | CC[C@@H](C)[C@H]1NC(=O)[C@H](Cc2ccccc2)NC(=O)[C@@H](CC(C)C)NC(=O)C(NC(=O)CCCCCCCCCCCNC(=N)N)CNC(=O)[C@@H](CCCNC(=N)N)NC(=O)[C@@H](CC(N)=O)NC1=O (some centres undefined) |  |  |  |  |  | Active | Active | Active | 
3 | CC(C)[C@@H]1NC(=O)[C@@H](C(C)C)NC(=O)C(NC(=O)CCCCCCCCCCCNC(=N)N)CNC(=O)[C@@H](C)NC(=O)[C@@H](CC(N)=O)NC(=O)[C@@H]([C@@H](C)O)NC1=O (some centres undefined) | Active | Active | Active |  |  | Active |  |  | Activity [10]: Active; inhibition [11]: Active; inhibition [12]: Active; inhibition [13]: inactive; inhibition [14]: inactive; Activity [15]: Non-toxic
4 | CC(C)C[C@@H]1NC(=O)[C@@H](CC(C)C)NC(=O)C(NC(=O)CCCCCCCCCCCNC(=N)N)CNC(=O)[C@@H](CCCCN)NC(=O)[C@@H](CC(N)=O)NC(=O)[C@@H](Cc2ccccc2)NC1=O (some centres undefined) |  |  |  |  |  | Active | Active | Active | 
5 | COLISTIN | Active | Active | Active | Active | Active | Active |  |  | Activity [16]: Active; Activity [17]: Active; Activity [18]: Active; Activity [19]: Active; Activity [20]: Active; Activity [21]: Active; Activity [22]: Active; Activity [23]: Active; Activity [24]: Active; Activity [25]: Active; Activity [26]: Active; Activity [27]: Active; Activity [28]: Active
6 | CC[C@@H](C)[C@H]1NC(=O)[C@H](Cc2ccccc2)NC(=O)[C@@H](CC(C)C)NC(=O)C(NC(=O)CCCCCCCCCCCNC(=N)N)CNC(=O)[C@@H](CCCCN)NC(=O)[C@@H](CC(N)=O)NC1=O (some centres undefined) |  |  |  |  |  | Active | Active | Active | 
